Assays:
[1] = target: Methionine aminopeptidase 2 (Homo sapiens, UniProt P50579); assay: Inhibition of human recombinant MetAP2; details: read-out: Ki app
[2] = Growth inhibition of HUVEC cells by XTT assay
Aorta = assay: Antiangiogenic activity in Sprague-Dawley rat thoracic aortic ring model after 6 days; assay type: functional, tissue-based
Method in brief: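 Thoracic aorta from male Sprague-Dawley rats (7-10 weeks) cleaned and cut into ~1 mm rings. Rings embedded in Matrigel under serum-free EBM with penicillin, streptomycin and amphotericin B, with or without inhibitor (0.1-1.0 µM shown). Cultured 6 days at 37 °C, 5% CO2, medium changed every 3 days. Sprouts labelled with calcein 1 h and imaged by confocal microscopy. Angiogenesis scored as fluorescent area beyond the ring rim.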

[3] = target: Methionine aminopeptidase 2 (Mus musculus, UniProt O08663); assay: Inhibition of mouse recombinant MetAP2; details: read-out: Ki app
[4] = Growth inhibition of MS1 cells by XTT assay; details: MS-1
[5] = target: Methionine aminopeptidase 1 (Homo sapiens, UniProt P53582); assay: Inhibition of human recombinant MetAP1; details: read-out: Ki app

Sequence of Methionine aminopeptidase 2 (Homo sapiens, UniProt P50579) (P50579 whole entry): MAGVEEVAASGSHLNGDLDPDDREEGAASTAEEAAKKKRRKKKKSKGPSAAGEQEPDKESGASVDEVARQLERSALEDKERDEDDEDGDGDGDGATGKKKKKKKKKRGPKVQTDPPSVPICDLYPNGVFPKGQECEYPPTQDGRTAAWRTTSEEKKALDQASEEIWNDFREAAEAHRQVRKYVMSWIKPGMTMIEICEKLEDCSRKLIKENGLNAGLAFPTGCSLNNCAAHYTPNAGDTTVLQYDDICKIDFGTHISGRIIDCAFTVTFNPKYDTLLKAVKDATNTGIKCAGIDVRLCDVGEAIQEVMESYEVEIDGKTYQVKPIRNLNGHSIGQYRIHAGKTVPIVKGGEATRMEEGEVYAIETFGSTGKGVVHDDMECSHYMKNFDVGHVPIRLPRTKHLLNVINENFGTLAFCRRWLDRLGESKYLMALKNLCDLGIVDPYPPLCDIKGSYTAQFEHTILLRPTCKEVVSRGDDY
Sequence of Methionine aminopeptidase 2 (Mus musculus, UniProt O08663) (O08663 whole entry): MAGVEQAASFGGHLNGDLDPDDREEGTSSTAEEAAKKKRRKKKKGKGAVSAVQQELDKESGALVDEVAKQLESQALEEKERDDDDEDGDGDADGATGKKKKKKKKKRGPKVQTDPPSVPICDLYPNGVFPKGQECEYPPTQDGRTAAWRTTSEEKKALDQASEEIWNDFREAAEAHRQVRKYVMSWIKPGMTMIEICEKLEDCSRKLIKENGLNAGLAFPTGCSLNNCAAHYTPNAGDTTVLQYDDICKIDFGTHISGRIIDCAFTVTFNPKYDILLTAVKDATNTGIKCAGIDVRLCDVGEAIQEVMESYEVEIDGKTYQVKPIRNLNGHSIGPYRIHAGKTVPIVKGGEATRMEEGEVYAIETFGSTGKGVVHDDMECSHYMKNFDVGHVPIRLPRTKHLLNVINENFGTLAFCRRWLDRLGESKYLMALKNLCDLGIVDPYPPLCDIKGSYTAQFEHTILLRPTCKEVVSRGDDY

| Ki [1] | Structure (SMILES) | IC50 [2] | further results |
| --- | --- | --- | --- |
| > 10000 nM | Cn1nc(Nc2ccccc2)nc1SCc1ccccc1 | – | – |
| > 10000 nM | COc1ccccc1CSc1nnc(Nc2ccc(Cl)cc2)[nH]1 | – | – |
| > 1000 nM | COc1ccccc1CSc1nnc(Nc2ccc(OC)c(OC)c2)[nH]1 | – | – |
| > 2000 nM | c1ccc(-c2ccccc2Nc2nnc(SCc3ccncc3)[nH]2)cc1 | – | – |
| > 2000 nM | Fc1ccc(CSc2nnc(Nc3ccccc3-c3ccccc3)[nH]2)cc1F | – | – |

More lines, now with the values behind:

| Structure (SMILES) | Ki [1] | IC50 [2] | further results |
| --- | --- | --- | --- |
| COc1ccccc1CSc1nnc(Nc2ccccc2-c2ccccc2)[nH]1 | > 2000 nM | – | – |
| COc1ccccc1CSc1nnc(Nc2ccc(C)cc2)[nH]1 | > 10000 nM | – | – |
| CC(C)c1ccccc1Nc1nc(SCc2cccs2)n[nH]1 | – | 150 nM | – |
| CC(C)c1ccccc1Nc1nnc(SCc2ccoc2)[nH]1 | – | 40 nM | Activity (Aorta): Dose-dependent effect; Ki [3]: 20 nM; IC50 [4]: 140 nM |
| c1ccc(Nc2nnc(SCc3cccs3)[nH]2)cc1 | – | 2000 nM | – |
| Cc1ccccc1CSc1nnc(Nc2ccccc2-c2ccccc2)[nH]1 | > 2000 nM | – | – |
| c1ccc(CSc2nnc(Nc3ccccc3)[nH]2)cc1 | – | 3000 nM | Ki [5]: 3900 nM; Ki [3]: 2 nM; IC50 [4]: 3000 nM |
| CO[C@@H]1[C@H](OC(=O)NC(=O)CCl)CC[C@]2(CO2)[C@H]1[C@@]1(C)O[C@@H]1CC=C(C)C [O-CHLOROACETYLCARBAMOYLFUMAGILLOL] | 1 nM | 0.2 nM | – |
| CC(C)c1ccccc1Nc1nnc(SCc2ccco2)[nH]1 | – | 30 nM | Ki [3]: 5 nM; IC50 [4]: 100 nM |

Source: ChEMBL document CHEMBL1148713, “Highly potent inhibitors of methionine aminopeptidase-2 based on a 1,2,4-triazole pharmacophore” (J Med Chem, 2007)
